High-throughput results: PubChem BioAssay, Broad Institute
A selection: hits, their analogues and other compounds. The true share with any hit is near 1.2%.
RAD52 anneal inh: inhibitors of human RAD52 DNA annealing. P43351. recombinant RAD52 DNA annealing, FRET fluorescence. inhibition, % at 18.7 µM. hit rate 0.46% among 360,000;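 active means every replicate showing at least 50% inhibition; inconclusive means mean inhibition at least 50% but not in every replicate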
AF4-AF9 inh: blocks AF4 peptide binding to human AF9; P42568; AlphaScreen, biotin-AF4 peptide binding to FLAG-AF9; inhibition, % at 10 µM; hit rate 0.47% among 350,000; AID 651704;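 active means every replicate reaching a set inhibition limit, whatever the replicate mean, cut at about 25% in these data; inconclusive means mean inhibition reaches that limit but some replicates miss it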;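 further: 0% = plate neutral control median and 100% = total signal loss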
N-glyco inh: blocks N-linked glycosylation in D54 reporter cells | D54 ERlucT glycosylation luciferase reporter, 24 h; percent of 100 nM tunicamycin response | reporter increase, % at 12.5 µM | hit rate 0.23% among 360,000 | AID 588692;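 active means mean luciferase reporter signal, scaled so untreated is 0 and the glycosylation-blocking control 100, at or above a set limit in every replicate; inconclusive means mean reaches the limit but not every replicate does; inactive means mean below the limit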;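 further: luciferase carries N-glycosylation sites so blocking glycosylation raises the light; 0% = median of neutral control wells and 100% = median of 100 nM tunicamycin wells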
NSD2 inh: NSD2 (human) methyltransferase inhibition; hit rate 0.54% among 310,000; NSD2 peptide methylation, AlphaScreen, 120 min; AID 743445; O96028; inhibition, % at 12.5 µM; in the data active means inhibition above about 50%
FN deposition inh: fibronectin deposition inhibition | inhibition, % at 12.6 µM | hit rate 0.086% among 350,000 | AID 743247 | AH1F fibroblasts, Alexa488-fibronectin deposition fluorescence, overnight;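 active means mean inhibition across replicates of 30% or more, regardless of how many single replicates reach that level; inconclusive means mean under 30% yet at least half of replicates reach 30%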;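 further: positive control wells lacked labelled fibronectin entirely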
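Assay system: AH1F fibroblasts / Quantity: 10000 cells per well / Medium: DMEM plus 2% serum, read in PBS / Reagent: labelled fibronectin 24 nM / Dosing: single dose, pinned / Times: 1 h cell attachment, overnight exposure to compound and label / Signal: fluorescence, ex 485 nm, em 525 nm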
RAD54 branch: blocks human RAD54 Holliday junction branch migration. Q92698. AID 602329. inhibition, % at 10.4 µM. hit rate 0.14% among 360,000. FAM/BHQ fluorescence;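 active means mean normalized replicate activity at least 40 and at least half of replicates scoring 40 or more; inconclusive means only one of the two criteria met; inactive means mean below 40 and under half of replicates reaching 40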;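 further: 0% = median of neutral control wells and 100% = median of positive control wells; inhibitors cause a drop in the FAM fluorescence signal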
Target sequence (Q92698 whole entry, looked up): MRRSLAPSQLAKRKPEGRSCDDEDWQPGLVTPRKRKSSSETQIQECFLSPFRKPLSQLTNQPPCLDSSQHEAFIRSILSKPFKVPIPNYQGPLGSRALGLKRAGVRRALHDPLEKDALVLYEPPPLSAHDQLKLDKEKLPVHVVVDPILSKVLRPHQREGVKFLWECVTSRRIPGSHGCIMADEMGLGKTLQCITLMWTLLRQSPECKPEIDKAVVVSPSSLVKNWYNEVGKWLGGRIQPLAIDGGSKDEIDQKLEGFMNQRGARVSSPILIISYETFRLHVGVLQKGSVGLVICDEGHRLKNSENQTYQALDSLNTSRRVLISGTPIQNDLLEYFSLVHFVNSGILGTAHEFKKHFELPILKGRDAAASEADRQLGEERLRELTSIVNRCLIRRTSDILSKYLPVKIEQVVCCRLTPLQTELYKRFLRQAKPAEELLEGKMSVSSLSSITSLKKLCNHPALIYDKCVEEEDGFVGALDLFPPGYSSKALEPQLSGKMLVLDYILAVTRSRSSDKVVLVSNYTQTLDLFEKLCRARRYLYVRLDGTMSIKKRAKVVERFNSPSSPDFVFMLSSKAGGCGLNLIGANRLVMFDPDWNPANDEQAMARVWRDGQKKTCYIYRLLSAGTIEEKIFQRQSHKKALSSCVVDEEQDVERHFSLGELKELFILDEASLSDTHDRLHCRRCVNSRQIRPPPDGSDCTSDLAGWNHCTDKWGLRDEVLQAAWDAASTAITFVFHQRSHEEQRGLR
RAD52 DNA ctr: binds DNA, flagging false RAD52 inhibitor hits. hit rate 8% among 1,000. AC50, µM. shares compounds with RAD52 anneal inh. Salmon sperm DNA/acridine orange FP displacement, DNA binding;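 active means fitted half-maximal concentration for signal loss at or below twice the highest dose tested, in every separate run, actives reach about 64 µM in these data; inconclusive means runs disagree, or flat partial signal loss, or poor fit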
Numbers without * were called inactive; i = inactive; ? = inconclusive; . = not tested or not shown.

SMILES	RAD52 anneal inh	AF4-AF9 inh	N-glyco inh	NSD2 inh	FN deposition inh	RAD54 branch	RAD52 DNA ctr
COc1cc(/C=C2\SC(c3ccc(C)cc3)=NC2=O)cc(OC)c1O	-40.5	20.2	5.8	6.3	.	.	.
Cc1cc(C)nc(NS(=O)(=O)c2ccc(Br)cc2)n1	.	.	-1.2	-7.6	-7.1	-9.0	.
CN1CCN(c2ccc(NC(=O)c3ccc(-c4cccc([N+](=O)[O-])c4)o3)cc2)CC1	58.1*	21.7	6.0	24.4	-0.2	.	i
Cc1ccc(-c2csc(NC(=O)CSc3nc4ccccc4c(=O)n3CCCN(C)C)n2)cc1	91.2*	35.6*	-8.7	2.5	.	.	i
O=C(N[C@H]1CC[C@@H](CCNC(=O)C2CCC2)O[C@H]1CO)c1ccncc1	4.6	-1.6	.	.	-5.7	-2.1	.
c1ccc2c(NCCCN3CCOCC3)c3ccccc3nc2c1	93.3*	0.4	.	-3.3	.	.	33.2µM*
CC(=O)c1ccc(Nc2nc(C(N)Cc3ccc(N)cc3)cs2)cc1 (centres undefined)	87.0*	?	5.2	3.4	-0.7	7.9	i
Nc1nc(N)c2cc(Sc3ccc(Cl)cc3)ccc2n1	84.6*	0.6	-8.1	-3.1	4.1	13.8	i
O=C(Nc1ccc(Br)c(C(F)(F)F)c1)c1ccccc1	21.0	-8.6	-5.7	-3.3	.	.	.
COc1ccccc1-c1ccc2c(c1)O[C@H](CN(C)C(=O)c1cccnc1)[C@H](C)CN([C@H](C)CO)S2(=O)=O	-8.2	-0.4	.	.	.	-0.5	.
CC1CCCCN1CC(=O)Nc1ccc(Oc2ccccc2)cc1 (centres undefined)	.	.	-4.1	-10.4	.	-8.4	.
COc1cc(/C=C/c2cc[n+](C)cc2)ccc1OCC(=O)Nc1ccc(Cl)c(Cl)c1	69.2*	?	2.4	5.5	-5.2	-3.3	i
COc1ccc2c3c([nH]c2c1)[C@H](CO)N(C(=O)c1ccccn1)CC31CCN(C(=O)C2CC2)CC1	.	1.9	.	.	.	.	.
C[C@@H]1CN([C@@H](C)CO)S(=O)(=O)c2ccc(C#CCN(C)C)cc2O[C@H]1CN(C)Cc1ccc(F)cc1	4.5	21.3	.	.	2.8	-1.4	.
CC(C(=O)c1ccc(-c2ccccc2)cc1)[n+]1cccc(NC(=O)c2ccccc2)c1 (centres undefined)	57.5*	?	0.5	13.0	8.6	?	i
CN1CCN(c2ccc(CNC(=O)c3ccc(-c4ccc(F)c(F)c4)c4ccoc34)cc2)CC1	54.5*	9.4	-9.1	-0.2	4.9	2.8	i
CCCCCCCCCCCCCCCC[n+]1cccc(C(=O)N(CC)CC)c1	87.9*	4.4	-4.1	-0.7	13.7	40.1	i
CCOC(=O)C1=C(C)N(C)C(=S)NC1c1cccc(Cl)c1Cl (centres undefined)	-6.0	4.6	0.8	-3.1	4.3	0.5	.
CC(C)NC(=O)Nc1cccc2c1O[C@@H](CN(C)S(C)(=O)=O)[C@H](C)CN(C)C2=O	.	.	.	.	5.7	.	.
CCCCCCCCCCCCCCCC[n+]1cccc2ccccc21	89.7*	26.1*	9.1	4.6	.	.	31.8µM*
Nc1ccc(N2CCN(c3ccc(F)cc3)CC2)cc1	-9.4	12.0	0.4	2.3	9.5	.	.
O=C(O)C[C@@H]1C=C[C@@H](NC(=O)Nc2ccccc2)[C@H](CO)O1	-5.5	-0.5	.	.	7.7	-1.3	.
COc1ccc(-n2cc(CNCc3cccnc3)c(-c3cccc(F)c3)n2)cc1	-218.4	-0.1	-7.0	0.5	3.3	10.2	.
CN1CCN(C2CCN(Cc3ccc(O)c4ncccc34)CC2)CC1	91.8*	47.1*	3.0	.	15.8	16.2	i
COc1ccc(OC)c(NC(=O)Nc2nc(C(N)C(C)C)cs2)c1 (centres undefined)	-12.6	19.9	0.3	10.6	.	12.0	.
SMILES	RAD52 anneal inh	AF4-AF9 inh	N-glyco inh	NSD2 inh	FN deposition inh	RAD54 branch	RAD52 DNA ctr
CCN1CCN(Cc2c(C(=O)N/N=C(\C)c3ccc(Cl)cc3)nnn2-c2nonc2N)CC1	94.0*	8.0	-0.8	9.9	-1.0	15.5	i
CCCC1CC(CSc2ncn[nH]2)OC1=O (centres undefined)	-5.0	-2.8	-1.0	-4.7	0.5	5.0	.
NC(=S)NN=C1c2cc(OCCN3CCOCC3)ccc2-c2ccc(OCCN3CCOCC3)cc21	87.2*	12.4	1.3	5.2	15.0	.	i
C[C@@H]1CCCCO[C@@H](CN(C)C(=O)Nc2ccc3c(c2)OCO3)[C@@H](C)CN([C@H](C)CO)C(=O)c2cc(NS(=O)(=O)c3ccccc3)ccc2O1	-19.3	5.4	.	.	2.8	-6.4	.
Cc1noc(C)c1NC(=O)N(C)C[C@H]1Oc2c(NC(=O)Nc3ccc4c(c3)OCO4)cccc2C(=O)N([C@@H](C)CO)C[C@@H]1C	-1.2	-4.0	.	.	.	-7.1	.
CCc1ccc2nc(N(CCCN(C)C)C(=O)c3ccc(S(=O)(=O)N4CCCc5ccccc54)cc3)sc2c1	71.1*	3.9	-6.6	1.1	-1.5	10.1	i
CN=C(C[N+](=O)[O-])NCCSCc1ccc(CN(C)C)o1	57.1*	7.1	1.3	.	-1.9	-18.4	i
C[C@@H]1CN([C@@H](C)CO)C(=O)c2cc(NS(=O)(=O)c3ccc(F)cc3)ccc2O[C@H]1CN(C)C(=O)Nc1ccc(F)cc1	15.8	-4.1	.	.	.	-9.8	.
CN1CCN(CC(O)COc2ccc(C34CC5CC(CC(C5)C3)C4)cc2)CC1 (centres undefined)	56.5*	23.1	-8.4	10.4	-5.2	26.5	i
CCN(CC)CCn1c2ccccc2c2n[nH]c(=S)nc21	72.6*	4.2	-0.4	47.7	-6.9	23.7	i
Cc1cc(N2CCN(C)CC2)nc2ccc(NC(=S)N3CCN(c4ccc(Cl)cc4)CC3)cc12	89.6*	17.5	0.6	.	7.4	19.6	i
CC(NC(=O)CCc1ccccc1)c1ccc2c(c1)OCO2 (centres undefined)	108.3*	-8.8	-2.5	-4.2	-8.5	3.6	i
CCN(CC)CCNC(=O)c1ccc(N2CCCCC2)c(NS(=O)(=O)c2ccc(C)cc2)c1	.	.	-7.8	27.6	.	.	.
CC(Oc1ccccc1Cl)C(=O)Nc1ccc(S(=O)(=O)N2CCCC2)cc1 (centres undefined)	-0.6	-3.2	-7.2	-2.4	-3.1	.	.
C[C@@H]1CN([C@H](C)CO)C(=O)c2cc(C3=CCCC3)cnc2O[C@@H]1CN(C)C(=O)c1ccc(F)cc1	-1.1	-2.7	.	.	.	-5.8	.
CCOC(=O)c1c(NC(C)=O)sc2c(OCCN(CC)CC)c(Br)ccc12	61.0*	13.1	85.4*	-1.5	-3.2	.	i
